Laboratory results published in ChEMBL document CHEMBL1121934, “2,3-dihydro and carbocyclic analogues of tryptamines: interaction with serotonin receptors” (J Med Chem, 1982).

target: 5-hydroxytryptamine receptor 2B (Rattus norvegicus, UniProt P30994); assay: The binding affinity to 5-hydroxytryptamine 2B receptor of rat fundus; conditions: read-out: pA2 (converted)
Procedure, shortened: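 Isolated rat stomach fundus strip preparation. After a 1-h equilibration, 5-HT oxalate dose-response curves (9–11 increasing concentrations) were run without and with 4–5 increasing concentrations of test compound. Apparent affinity was expressed as pA2 by Arunlakshana–Schild analysis, with linear regression giving both pA2 and Schild plot slope.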

Chain of 5-hydroxytryptamine receptor 2B (P30994 whole entry): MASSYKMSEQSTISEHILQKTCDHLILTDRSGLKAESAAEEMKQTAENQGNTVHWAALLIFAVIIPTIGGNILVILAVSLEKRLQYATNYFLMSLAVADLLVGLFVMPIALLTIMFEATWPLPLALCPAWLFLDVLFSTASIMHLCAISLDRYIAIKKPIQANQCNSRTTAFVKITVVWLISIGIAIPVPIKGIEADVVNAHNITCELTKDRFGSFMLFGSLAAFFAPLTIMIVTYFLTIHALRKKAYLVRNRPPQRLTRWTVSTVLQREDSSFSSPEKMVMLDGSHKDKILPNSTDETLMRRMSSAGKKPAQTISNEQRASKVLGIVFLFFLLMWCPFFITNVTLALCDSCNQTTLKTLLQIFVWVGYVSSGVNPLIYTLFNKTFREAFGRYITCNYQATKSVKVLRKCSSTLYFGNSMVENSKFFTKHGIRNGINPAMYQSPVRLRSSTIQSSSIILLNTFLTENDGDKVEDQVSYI

`NCCC1CCc2ccccc21` (racemic) and `CNCCC1CCc2ccccc21` (stereo in doubt; 4d) are within 1.5-fold of each other in Kb: 2510 nM for the first, 2190 nM for the second.

Compared with `CN(C)CCC1=CCc2ccccc21`, `CN(C)CCC1CCc2ccccc21` (racemic) is 2.2-fold higher in Kb: 2090 nM for the first, 4570 nM for the second.

First: NCCc1c[nH]c2ccccc12 [TRYPTAMINE]
Second: CNCCc1c[nH]c2ccccc12
The Kb of the first is 2-fold lower: 537 nM for the first, 1070 nM for the second.

Compared with `CN(C)CCCc1ccccc1`, `CN(C)CCNc1ccccc1` is 8.5-fold lower in Kb: 8130 nM for the first, 955 nM for the second.

First: CN(C)CCC1CNc2ccccc21 (racemic)
Second: COc1ccc2c(c1)C(CCN(C)C)CN2 (racemic)
The Kb of the first is 11-fold higher: 2090 nM for the first, 182 nM for the second.

`CN(C)CCC(=O)c1ccccc1` and `CNCCC1CCc2ccccc21` (racemic) are within 1.5-fold of each other in Kb: 4790 nM for the first, 4270 nM for the second.

`NC1CCc2ccccc2C1` (stereo not drawn) gave a Kb of 2450 nM.
